Experimental data taken from publication PMC7115615 (European Journal of Medicinal Chemistry, 2013).
Like-named read-outs stand apart in the source and are kept apart here.

Tests used:
SARS CoV Urbani = test: microbe, parasite or virus in culture; format: cell-based, SARS coronavirus; conditions: for EC50: Severe acute respiratory syndrome coronavirus
[1] = tested on: panel of approximately sixty human tumor cell lines; test: NCI one-dose primary anticancer assay; format: cell-based; conditions: for activity at 10 µM: Homo sapiens, 60 cell, 48 h; for anticancer activity in words / number of cell lines against which the compound was effective: 1 dose 10 μM
How it was run: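 NCI DTP single-dose screen on approximately sixty human tumor cell lines from nine cancer types. Test compound added at 10⁻⁵ M and cultures incubated 48 h. End point by sulforhodamine B protein staining, read spectrophotometrically. Result expressed as percent growth of treated cells relative to untreated control cells.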

[2] = tested on: Flu A (H5N1) Duck/MN/1525/81; format: cell-based
[3] = tested on: four strains of influenza virus; test: Primary antiviral assay, influenza strains taken together; format: cell-based
[4] = tested on: respiratory viruses panel (Flu A (H1N1), Flu A (H3N2), Flu A (H5N1), Flu B, SARS CoV); format: cell-based
[5] = tested on: Flu A (H3N2) Perth/16/2009; test: Primary antiviral assay; format: cell-based
[6] = tested on: Flu A (H1N1) California/07/2009; test: Primary antiviral assay; format: cell-based
Flu B Florida/4/2006 = test: Primary antiviral assay; format: cell-based
[7] = tested on: NSC lung cancer cell lines; test: NCI five-dose anticancer assay; format: cell-based, human; conditions: 48 h; for GI50: Homo sapiens; for TGI: NSC lung cancer subpanel average, five concentrations
How it was run: (§1)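 Approximately sixty human tumor cell lines from nine cancer types, tested by the NCI DTP protocol. Test compound given at five 10-fold dilutions (100, 10, 1, 0.1, 0.01 μM) with 48 h continuous exposure. SRB protein staining read spectrophotometrically at time zero, in untreated control and in treated wells. […] MG_MID averages each parameter over all cell lines.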

[8] = tested on: Ovarian cancer cell lines; test: NCI five-dose anticancer assay; format: cell-based, human; conditions: 48 h; for GI50: Homo sapiens; for TGI: Ovarian cancer subpanel average, five concentrations
How it was run: as §1

[9] = tested on: Leukemia subpanel tumor cell lines; test: NCI five-dose anticancer assay; format: cell-based, human; conditions: for GI50: Homo sapiens; for TGI: Leukemia subpanel average, five concentrations
How it was run: as §1

CNS cancer cell lines = test: NCI five-dose anticancer assay; format: cell-based, human; conditions: 48 h; for TGI: CNS cancer subpanel average, five concentrations; for GI50: Homo sapiens
How it was run: as §1

Breast cancer cell lines = test: NCI five-dose anticancer assay; format: cell-based, human; conditions: 48 h; for TGI: Breast cancer subpanel average, five concentrations
How it was run: as §1

[10] = tested on: panel of approximately sixty tumor cell lines; test: NCI five-dose anticancer assay; format: cell-based; conditions: Homo sapiens, read-out: GI50 MG_MID
How it was run: as §1

Melanoma cell lines = test: NCI five-dose anticancer assay; format: cell-based, human; conditions: 48 h; for GI50: Homo sapiens; for TGI: Melanoma subpanel average, five concentrations
How it was run: as §1

Colon cancer cell lines = test: NCI five-dose anticancer assay; format: cell-based, human; conditions: 48 h; for TGI: Colon cancer subpanel average, five concentrations; for GI50: Homo sapiens
How it was run: as §1

Renal cancer cell lines = test: NCI five-dose anticancer assay; format: cell-based, human; conditions: 48 h; for GI50: Homo sapiens; for TGI: Renal cancer subpanel average, five concentrations
How it was run: as §1

MOLT-4 = test: NCI five-dose anticancer assay; format: cell-based, human; conditions: MOLT-4, Leukemia; 48 h
How it was run: as §1

[11] = tested on: Prostate cancer cell lines; test: NCI five-dose anticancer assay; format: cell-based; conditions: Homo sapiens, 48 h
How it was run: as §1

HS 578T = test: NCI five-dose anticancer assay; format: cell-based, human; conditions: Breast cancer, 48 h
How it was run: as §1

[12] = 50% effective (virus-inhibitory) concentration

CCN1CCN(CN2C(=O)SC(N3N=C(c4ccc5ccccc5c4)CC3c3ccc(Cl)cc3)C2=O)CC1 (centres unmarked) [3e, 5-[5-(4-Chlorophenyl)-3-naphthalen-2-yl-4,5-dihydropyrazol-1-yl]-3-(4-ethylpiperazin-1-ylmethyl)-thiazolidine-2,4-dione]
SI (SARS CoV Urbani): 0
EC50 (SARS CoV Urbani): > 16.8 µM

COc1ccc(C2CC(c3ccc4ccccc4c3)=NN2C2SC(=O)N(CN3CCN(Cc4ccccc4)CC3)C2=O)cc1 (centres unmarked) [3d, 3-(4-Benzylpiperazin-1-ylmethyl)-5-[5-(4-methoxyphenyl)-3-naphthalen-2-yl-4,5-dihydropyrazol-1-yl]-thiazolidine-2,4-dione]
activity at 10 µM ([1]; read-out: Mean growth %): 103%
activity at 10 µM ([1]; read-out: Range of growth %): 74.5 to 127%

COc1ccc(NC(=O)CN2C(=O)SC(N3N=C(c4ccc5ccccc5c4)CC3c3ccc(Cl)cc3)C2=O)cc1 (centres unmarked) [2c, 2-{5-[5-(4-Chlorophenyl)-3-naphthalen-2-yl-4,5-dihydropyrazol-1-yl]-2,4-dioxothiazolidin-3-yl}-N-(4-methoxyphenyl)-acetamide]
SI (SARS CoV Urbani): 0
EC50 (SARS CoV Urbani): > 342 µM

O=C1NC(=O)C(N2N=C(c3ccc4ccccc4c3)CC2c2ccc(Cl)cc2)S1 (centres unmarked) [1b, 5-[5-(4-Chlorophenyl)-3-naphthalen-2-yl-4,5-dihydropyrazol-1-yl]-thiazolidine-2,4-dione]
anticancer activity in words [1]: did not show any activity
activity at 10 µM ([1]; read-out: Mean growth %): 105%
activity at 10 µM ([1]; read-out: Range of growth %): 74.9 to 170%
SI (SARS CoV Urbani): 0
EC50 (SARS CoV Urbani): > 23.2 µM

COc1ccc(C2CC(c3ccc4ccccc4c3)=NN2C2SC(=O)N(CC(=O)Nc3ccc(C)cc3)C2=O)cc1 (centres unmarked) [2a, 2-{5-[5-(4-Methoxyphenyl)-3-naphthalen-2-yl-4,5-dihydropyrazol-1-yl]-2,4-dioxothiazolidin-3-yl}-N-p-tolylacetamide]
anticancer activity in words [1]: did not show any activity
activity at 10 µM ([1]; read-out: Mean growth %): 99.2%
activity at 10 µM ([1]; read-out: Range of growth %): 76.6 to 114%
SI [2]: >16.3
SI (SARS CoV Urbani): 0
EC50 (SARS CoV Urbani): > 313 µM
activity against other influenza strains, in words [3]: did not have significant activity

COc1ccc(C2CC(c3ccc4ccccc4c3)=NN2C2SC(=O)N(CN3CCOCC3)C2=O)cc1 (centres unmarked) [3b, 5-[5-(4-Methoxyphenyl)-3-naphthalen-2-yl-4,5-dihydropyrazol-1-yl]-3-morpholin-4-ylmethylthiazolidine-2,4-dione]
activity at 10 µM ([1]; read-out: Mean growth %): 99.5%
activity at 10 µM ([1]; read-out: Range of growth %): 67.5 to 122%

COc1ccc(C2CC(c3ccc4ccccc4c3)=NN2C(=O)/C=C2\SC(=O)NC2=O)cc1 (centres unmarked) [4e, 5-{2-[5-(4-Methoxyphenyl)-3-naphthalen-2-yl-4,5-dihydropyrazol-1-yl]-2-oxoethylidene}-thiazolidine-2,4-dione]
anticancer activity in words [1]: did not show any activity
activity at 10 µM ([1]; read-out: Mean growth %): 99.7%
activity at 10 µM ([1]; read-out: Range of growth %): 78.7 to 132%

CC(=O)N1CCN(CN2C(=O)SC(N3N=C(c4ccc5ccccc5c4)CC3c3ccc(Cl)cc3)C2=O)CC1 (centres unmarked) [3f, 3-(4-Acetylpiperazin-1-ylmethyl)-5-[5-(4-chlorophenyl)-3-naphthalen-2-yl-4,5-dihydropyrazol-1-yl]-thiazolidine-2,4-dione]
anticancer activity in words [1]: did not show any activity
activity at 10 µM ([1]; read-out: Mean growth %): 102%
activity at 10 µM ([1]; read-out: Range of growth %): 76.4 to 131%

COc1ccc(C2CC(c3ccc4ccccc4c3)=NN2C2SC(=O)N(CN3CCCCC3)C2=O)cc1 (centres unmarked) [3a, 5-[5-(4-Methoxyphenyl)-3-naphthalen-2-yl-4,5-dihydropyrazol-1-yl]-3-piperidin-1-ylmethylthiazolidine-2,4-dione]
activity at 10 µM ([1]; read-out: Mean growth %): 101%
activity at 10 µM ([1]; read-out: Range of growth %): 69.5 to 113%

oseltamivir carboxylate [Oseltamirvir-carboxylate]
activity of positive controls, in words [4]: active as expected
EC50 [5, 12]: 3.06 µM
SI ([5]; […]): >11
EC50 [2]: 0.11 µM
SI [2]: >326
EC50 [6, 12]: 19 µM
SI ([6]; […]): >1.9
CC50 (uninfected cells): > 35.2 µM
EC50 (Flu B Florida/4/2006; [12]): 3.52 µM
SI (Flu B Florida/4/2006; […]): >10

COc1ccc(C2=NN(C(=O)/C=C3\SC(=O)NC3=O)C(c3ccccc3O)C2)cc1 (centres unmarked) [4d, 5-{2-[5-(2-Hydroxyphenyl)-3-(4-methoxyphenyl)-4,5-dihydropyrazol-1-yl]-2-oxoethylidene}-thiazolidine-2,4-dione]
GI50 [7]: 7.91 µM
TGI [7]: 42.06 µM
GI50 [8]: 11.4 µM
TGI [8]: 79.20 µM
GI50 ([9]; 48 h): 3.28 µM
GI50 ([9]; read-out: GI50 values range): 2.12 to 4.58 µM
TGI ([9]; 48 h): 25.31 µM
number of cell lines against which the compound was effective [1]: 12 cell lines
activity at 10 µM ([1]; read-out: Mean growth %): 60.1%
activity at 10 µM ([1]; read-out: Range of growth %): -27.3 to 160%
TGI (CNS cancer cell lines): 24.10 µM
GI50 (CNS cancer cell lines): 7.57 µM
TGI (Breast cancer cell lines): 47.30 µM
GI50 (Breast cancer cell lines; Homo sapiens): 6.5 µM
GI50 [10]: 7.02 µM
GI50 (Melanoma cell lines): 8.07 µM
TGI (Melanoma cell lines): 28.21 µM
TGI (Colon cancer cell lines): 21.01 µM
GI50 (Colon cancer cell lines): 5.73 µM
GI50 (Renal cancer cell lines): 8.13 µM
TGI (Renal cancer cell lines): 44.04 µM

O=C1NC(=O)/C(=C/C(=O)N2N=C(c3ccc4ccccc4c3)CC2c2ccc(Cl)cc2)S1 (centres unmarked) [4f, 5-{2-[5-(4-Chlorophenyl)-3-naphthalen-2-yl-4,5-dihydropyrazol-1-yl]-2-oxoethylidene}-thiazolidine-2,4-dione]
GI50 [7]: 3.52 µM
TGI [7]: 61.59 µM
GI50 [8]: 9.79 µM
TGI [8]: 79.83 µM
GI50 ([9]; read-out: GI50 values range): 1.64 to 3.2 µM
TGI ([9]; 48 h): 7.38 µM
number of cell lines against which the compound was effective [1]: 18 cell lines
activity at 10 µM ([1]; read-out: Mean growth %): 51%
activity at 10 µM ([1]; read-out: Range of growth %): -5.27 to 109%
TGI (MOLT-4): 7.41 µM
TGI (CNS cancer cell lines): 31.99 µM
GI50 (CNS cancer cell lines): 4.09 µM
TGI (Breast cancer cell lines): 15.85 µM
GI50 [10]: 4.38 µM
GI50 (Melanoma cell lines): 4.08 µM
TGI (Melanoma cell lines): 45.88 µM
TGI (Colon cancer cell lines): 63.20 µM
GI50 (Colon cancer cell lines): 3.53 µM
GI50 [11]: 4.61 µM
GI50 (Renal cancer cell lines): 4.66 µM
TGI (Renal cancer cell lines): 53.25 µM
TGI (HS 578T): 8.26 µM

Cc1ccc(NC(=O)CN2C(=O)SC(N3N=C(c4ccc5ccccc5c4)CC3c3ccc(Cl)cc3)C2=O)cc1 (centres unmarked) [2b, 2-{5-[5-(4-Chlorophenyl)-3-naphthalen-2-yl-4,5-dihydropyrazol-1-yl]-2,4-dioxothiazolidin-3-yl}-N-p-tolylacetamide]
SI (SARS CoV Urbani): 0
EC50 (SARS CoV Urbani): > 351 µM

COc1ccc(NC(=O)CN2C(=O)S/C(=C\C(=O)N3N=C(c4ccc5ccccc5c4)CC3c3ccc(OC)cc3)C2=O)cc1 (centres unmarked) [5d, N-(4-Methoxyphenyl)-2-(5-{2-[5-(4-methoxyphenyl)-3-naphthalen-2-yl-4,5-dihydropyrazol-1-yl]-2-oxoethylidene}-2,4-dioxothiazolidin-3-yl)-acetamide]
anticancer activity in words [1]: did not show any activity
activity at 10 µM ([1]; read-out: Mean growth %): 98%
activity at 10 µM ([1]; read-out: Range of growth %): 74.7 to 119%

COc1ccc(C2CC(c3ccccc3)=NN2C(=O)/C=C2\SC(=O)NC2=O)cc1 (centres unmarked) [4a, 5-{2-[5-(4-Methoxyphenyl)-3-phenyl-4,5-dihydropyrazol-1-yl]-2-oxoethylidene}-thiazolidine-2,4-dione]
anticancer activity in words [1]: moderately effective against few cell lines
activity at 10 µM ([1]; read-out: Mean growth %): 96.6%
activity at 10 µM ([1]; read-out: Range of growth %): 39.1 to 147%

COc1ccc(C2CC(c3ccc4ccccc4c3)=NN2C2SC(=O)N(CN3CCN(C(C)=O)CC3)C2=O)cc1 (centres unmarked) [3c, 3-(4-Acetylpiperazin-1-ylmethyl)-5-[5-(4-methoxyphenyl)-3-naphthalen-2-yl-4,5-dihydro-pyrazol-1-yl]-thiazolidine-2,4-dione]
activity at 10 µM ([1]; read-out: Mean growth %): 101%
activity at 10 µM ([1]; read-out: Range of growth %): 82.2 to 126%

COc1ccc(C2CC(c3ccc4ccccc4c3)=NN2C2SC(=O)NC2=O)cc1 (centres unmarked) [1a, 5-[5-(4-Methoxyphenyl)-3-naphthalen-2-yl-4,5-dihydropyrazol-1-yl]-thiazolidine-2,4-dione]
anticancer activity in words [1]: did not show any activity
activity at 10 µM ([1]; read-out: Mean growth %): 102%
activity at 10 µM ([1]; read-out: Range of growth %): 77.5 to 114%
SI (SARS CoV Urbani): 0
EC50 (SARS CoV Urbani): > 23.5 µM

NC(=O)c1ncn([C@@H]2O[C@H](CO)[C@@H](O)[C@H]2O)n1 [Ribavirin]
CC50 (in vitro): > 348 µM
activity of positive controls, in words [4]: active as expected
